Experimental data from ChEMBL document CHEMBL2385009, “Guaiane-type sesquiterpenes from Curcuma phaeocaulis and their inhibitory effects on nitric oxide production” (J Nat Prod, 2013).
pIC50: −log10 of the molar value.

What was measured:
RAW264.7 [1] = assay: Antiinflammatory activity in mouse RAW264.7 cells assessed as inhibition of LPS-induced nitric oxide production after 24 hrs by Griess assay; assay type: functional, cell-based; settings: RAW264.7, 24 h
Outline: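 RAW 264.7 cells seeded at 1 × 10^5 cells/well, stimulated with LPS 1 μg/mL with or without test compound, 37 °C for 24 h. Nitrite in cell-free supernatant, taken as the NO indicator, measured by Griess reaction: supernatant mixed 1:1 with equal parts 1% sulfanilamide in 5% phosphoric acid and 0.1% N-(1-naphthyl)ethylenediamine, absorbance at 540 nm. Values given as IC50.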

RAW264.7 [2] = assay: Cytotoxicity against mouse RAW264.7 cells at IC50 by MTT assay; assay type: cell-based

pIC50 (RAW264.7 [1]) | SMILES | Activity (RAW264.7 [2])
4.89 | CC(C)=C1C[C@H]2[C@@H](CC[C@]2(C)O)C(CO)=CC1=O | Non-toxic
5.82 | CC1=C2C[C@H]3[C@@](C)(O)CC[C@@]34O[C@@]2(C[C@@]4(C)O)OC1=O | Non-toxic
5.72 | CC1=C2C[C@@H]3[C@H](CC[C@@]3(C)O)[C@](C)(O)C[C@H]2OC1=O | Non-toxic
4.24 | CC1=C2C[C@@H]3[C@H](CC[C@@]3(C)O)[C@@](C)(O)C[C@@H]2OC1=O | Non-toxic
5.23 | Cc1cc(=O)c(C(C)(C)O)cc2c1CC[C@]2(C)O | Non-toxic
4.99 | CC(C)=C1C[C@H]2[C@@H](CC[C@]2(C)O)[C@@](C)(O)CC1=O | Non-toxic
5.54 | CC1=C2C[C@H]3[C@H](CC[C@]3(C)O)[C@](C)(O)C=C2OC1=O | Non-toxic
5.52 | CC1=C2C[C@@H]3[C@@](C)(O)CC[C@@]3(O)[C@](C)(O)C=C2OC1=O | Non-toxic
4.52 | CC1=C2C[C@]3(O)[C@H](C)CC[C@H]3[C@@](C)(O)C=C2OC1=O | Non-toxic
4.71 | CC1=CC(=O)CC[C@@H]2[C@@](C)(O)CC[C@@]12O | Non-toxic
4.28 | CC1=C[C@@]2(O)O[C@@]3(CC2=C(C)C)[C@H](C)CC[C@@H]13 | Non-toxic
4.94 | CC(C)C1=C[C@@H]2[C@@H](CC[C@@H]2C)[C@@](C)(O)CC1 | Non-toxic
4.78 | CC(C)=C1C[C@H]2[C@H](CC[C@]2(C)O)[C@](C)(O)CC1=O [(1S,4S,5S,10R)-ZEDOARONDIOL] | Non-toxic
5.37 | CC(C)C1=C[C@H]2[C@@H](CC[C@]2(C)O)[C@](C)(O)CC1 [ALISMOXIDE] | Non-toxic
4.27 | CC(=O)CCc1ccc(C(C)(C)O)c(=O)cc1C [CURCUMADIONOL] | Non-toxic
5.38 | CC1=C[C@]2(O)O[C@@]3(CC2=C(C)C)[C@@H](C)CC[C@@H]13 [CURCUMENOL] | Non-toxic
4.36 | C[C@]12CCC(=O)C=C1CC[C@@H]1[C@@H]2[C@@H](O)C[C@@]2(C)[C@H]1CC[C@]2(O)C(=O)CO [HYDROCORTISONE] | –
4.92 | COc1ccc2c(c1)c(CC(=O)O)c(C)n2C(=O)c1ccc(Cl)cc1 [INDOMETHACIN] | –
5.01 | C=C1C[C@]2(O)O[C@@]3(CC2=C(C)C)[C@@H](C)CC[C@@H]13 [ISOCURCUMENOL] | Non-toxic
5.85 | CC(C)=C1C[C@H]2[C@H](CC[C@]2(C)O)[C@@](C)(O)CC1=O [ISOZEDOARONDIOL] | Non-toxic
4.24 | CC1=CC(=O)[C@@]2(C[C@]3(O)[C@@H](C)CC[C@@H]13)OC2(C)C [OXYCURCUMENOL EPOXIDE] | Non-toxic
4.93 | CC1=CC(=O)C(=C(C)C)C[C@@]2(O)[C@H]1CC[C@]2(C)O [PROCURCUMADIOL] | Non-toxic
4.86 | CC1=CC(=O)C(=C(C)C)C[C@H]2[C@H]1CC[C@]2(C)O [PROCURCUMENOL] | Non-toxic
5.80 | CC1=C2C[C@H]3[C@H](CC[C@]3(C)O)[C@@](C)(O)C[C@H]2OC1=O [ZEDOALACTONE A] | Non-toxic
5.89 | CC1=C2C[C@@H]3[C@@](C)(O)CC[C@]3(O)[C@](C)(O)C=C2OC1=O [ZEDOALACTONE B] | Non-toxic
4.21 | CC1=C2C[C@H]3[C@H](CC[C@]3(C)O)[C@@](C)(O)C[C@@H]2OC1=O [ZEDOALACTONE C] | Non-toxic
5.80 | CC1=C2C[C@@H]3[C@@](C)(O)CC[C@]3(O)[C@@](C)(O)C=C2OC1=O [ZEDOALACTONE D] | Non-toxic
4.06 | CC1=C2C[C@@H]3[C@@](C)(O)CC[C@]34O[C@]4(C)[C@H](O)[C@]2(O)OC1=O [ZEDOAROLIDE A] | Non-toxic
5.34 | CC1=C2C[C@H]3[C@H](CC[C@]3(C)O)[C@@](C)(O)C[C@]2(O)OC1=O [ZEDOAROLIDE B] | Non-toxic
4.27 | CC(C)=C1C[C@H]2[C@@H](CC[C@]2(C)O)[C@](C)(O)CC1=O [ZEDOARONDIOL] | Non-toxic
